Measured values: the M2OR odorant receptor database

How the values were obtained:
Conditions in all cases: stereoisomer not certain
[1] = molecular target: T1, UniProt Q8VF52
T1 sequence (whole entry): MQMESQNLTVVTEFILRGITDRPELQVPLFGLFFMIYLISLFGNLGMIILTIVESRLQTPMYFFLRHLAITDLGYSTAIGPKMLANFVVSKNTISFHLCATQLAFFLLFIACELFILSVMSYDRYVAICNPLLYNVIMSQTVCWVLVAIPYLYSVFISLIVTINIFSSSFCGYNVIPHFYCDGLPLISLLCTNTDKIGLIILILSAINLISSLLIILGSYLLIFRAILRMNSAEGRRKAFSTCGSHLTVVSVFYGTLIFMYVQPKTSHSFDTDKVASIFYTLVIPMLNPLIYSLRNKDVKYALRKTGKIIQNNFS
Outline: (§1)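 Assay methods differ from source to source, frequently being transient luciferase assays in mammalian cell lines. For each receptor–molecule pair, the label responsive (active) applies when the original authors judged the measured signal statistically different from baseline, and non-responsive (inactive) applies otherwise.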

[2] = molecular target: T2, UniProt Q8VFM8
T2 sequence (whole entry): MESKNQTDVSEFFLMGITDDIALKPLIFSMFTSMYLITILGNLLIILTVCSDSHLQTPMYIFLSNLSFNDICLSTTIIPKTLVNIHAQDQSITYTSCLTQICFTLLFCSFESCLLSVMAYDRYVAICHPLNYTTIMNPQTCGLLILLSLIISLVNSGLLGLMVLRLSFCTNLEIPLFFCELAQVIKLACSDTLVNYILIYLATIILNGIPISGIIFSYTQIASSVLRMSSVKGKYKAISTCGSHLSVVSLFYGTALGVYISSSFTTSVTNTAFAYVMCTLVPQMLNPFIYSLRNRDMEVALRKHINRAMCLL
Outline: as §1

[3] = molecular target: T3, UniProt Q8VFP5
T3 sequence (whole entry): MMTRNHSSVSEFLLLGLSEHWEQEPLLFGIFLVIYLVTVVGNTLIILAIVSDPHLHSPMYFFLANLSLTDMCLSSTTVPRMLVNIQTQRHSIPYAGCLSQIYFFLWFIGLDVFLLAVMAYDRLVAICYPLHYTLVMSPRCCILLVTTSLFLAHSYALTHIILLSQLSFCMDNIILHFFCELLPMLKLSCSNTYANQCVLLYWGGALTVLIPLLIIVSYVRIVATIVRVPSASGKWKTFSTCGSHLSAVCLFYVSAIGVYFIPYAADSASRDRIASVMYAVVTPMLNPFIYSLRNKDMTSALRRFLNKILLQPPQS
Outline: as §1

[4] = molecular target: T4, UniProt Q8VG01
T4 sequence (whole entry): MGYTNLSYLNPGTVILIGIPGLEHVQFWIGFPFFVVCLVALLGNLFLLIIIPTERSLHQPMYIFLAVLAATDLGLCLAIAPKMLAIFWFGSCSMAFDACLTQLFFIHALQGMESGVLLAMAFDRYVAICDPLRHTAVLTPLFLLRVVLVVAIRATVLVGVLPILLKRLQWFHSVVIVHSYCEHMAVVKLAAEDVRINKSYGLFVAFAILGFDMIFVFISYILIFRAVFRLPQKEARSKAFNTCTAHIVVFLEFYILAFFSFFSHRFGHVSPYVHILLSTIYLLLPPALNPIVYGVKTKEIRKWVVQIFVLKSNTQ
Outline: as §1

[5] = molecular target: T5, UniProt Q8VG27
T5 sequence (whole entry): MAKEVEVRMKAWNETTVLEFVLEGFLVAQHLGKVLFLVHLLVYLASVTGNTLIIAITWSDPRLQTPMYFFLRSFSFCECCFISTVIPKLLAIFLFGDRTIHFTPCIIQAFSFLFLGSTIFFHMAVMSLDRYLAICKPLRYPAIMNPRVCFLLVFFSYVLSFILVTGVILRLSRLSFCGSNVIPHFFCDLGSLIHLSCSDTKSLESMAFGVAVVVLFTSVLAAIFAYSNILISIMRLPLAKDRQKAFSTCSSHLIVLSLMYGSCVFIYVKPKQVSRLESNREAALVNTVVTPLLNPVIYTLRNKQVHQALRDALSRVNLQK
Outline: as §1

[6] = molecular target: T6, UniProt Q8VG53
T6 sequence (whole entry): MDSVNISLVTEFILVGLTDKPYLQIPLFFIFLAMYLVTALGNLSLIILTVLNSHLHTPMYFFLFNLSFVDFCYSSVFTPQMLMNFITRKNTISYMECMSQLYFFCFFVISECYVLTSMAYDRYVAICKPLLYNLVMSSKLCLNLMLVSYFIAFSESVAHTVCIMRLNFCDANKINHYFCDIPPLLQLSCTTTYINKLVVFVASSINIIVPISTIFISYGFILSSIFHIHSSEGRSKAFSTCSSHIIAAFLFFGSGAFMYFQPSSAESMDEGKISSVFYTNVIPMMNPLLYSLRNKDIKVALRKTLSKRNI
Outline: as §1

[7] = molecular target: T7, UniProt Q8VG64
T7 sequence (whole entry): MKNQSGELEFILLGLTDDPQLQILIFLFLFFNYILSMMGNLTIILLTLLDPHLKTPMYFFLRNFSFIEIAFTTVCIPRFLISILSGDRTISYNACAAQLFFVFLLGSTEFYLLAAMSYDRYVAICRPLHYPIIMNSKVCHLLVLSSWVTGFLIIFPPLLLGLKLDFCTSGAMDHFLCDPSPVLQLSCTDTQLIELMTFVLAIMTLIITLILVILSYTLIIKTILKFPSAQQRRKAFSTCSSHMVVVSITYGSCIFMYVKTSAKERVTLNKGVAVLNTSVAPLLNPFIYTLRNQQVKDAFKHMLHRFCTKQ
Outline: as §1

[8] = molecular target: T8, UniProt Q8VGB9
T8 sequence (whole entry): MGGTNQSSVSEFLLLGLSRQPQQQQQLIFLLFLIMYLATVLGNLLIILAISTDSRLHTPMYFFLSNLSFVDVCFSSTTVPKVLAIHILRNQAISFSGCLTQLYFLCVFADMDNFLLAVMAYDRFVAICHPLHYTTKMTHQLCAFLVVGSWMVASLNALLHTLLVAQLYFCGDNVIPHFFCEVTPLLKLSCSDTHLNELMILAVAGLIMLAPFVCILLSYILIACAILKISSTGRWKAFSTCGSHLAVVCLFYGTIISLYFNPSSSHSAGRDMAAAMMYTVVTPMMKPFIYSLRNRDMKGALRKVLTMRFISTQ
Outline: as §1

[9] = molecular target: T9, UniProt Q8VGC6
T9 sequence (whole entry): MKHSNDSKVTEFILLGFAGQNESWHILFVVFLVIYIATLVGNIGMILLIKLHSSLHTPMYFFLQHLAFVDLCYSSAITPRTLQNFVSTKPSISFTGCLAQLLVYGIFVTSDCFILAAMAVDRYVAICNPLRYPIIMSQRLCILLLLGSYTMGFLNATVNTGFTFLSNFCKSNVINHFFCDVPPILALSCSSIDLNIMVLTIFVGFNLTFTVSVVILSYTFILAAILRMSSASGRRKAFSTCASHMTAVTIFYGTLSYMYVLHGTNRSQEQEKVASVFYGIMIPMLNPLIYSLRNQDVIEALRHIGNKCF
Outline: as §1

[10] = molecular target: T10, UniProt Q8VGJ3
T10 sequence (whole entry): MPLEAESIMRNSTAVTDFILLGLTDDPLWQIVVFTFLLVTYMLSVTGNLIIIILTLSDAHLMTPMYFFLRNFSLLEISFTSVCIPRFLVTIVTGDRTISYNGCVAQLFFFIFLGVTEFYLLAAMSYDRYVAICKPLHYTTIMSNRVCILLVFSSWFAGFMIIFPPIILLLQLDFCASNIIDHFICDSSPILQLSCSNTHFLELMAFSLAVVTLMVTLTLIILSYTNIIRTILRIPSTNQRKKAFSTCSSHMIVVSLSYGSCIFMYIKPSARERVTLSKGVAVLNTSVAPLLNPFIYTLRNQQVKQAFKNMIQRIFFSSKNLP
Outline: as §1

Measured: odorant receptor agonist call

CSSC
inactive: all assays above

CCCCC(Br)C(=O)O (stereo not given)
inactive: all assays above
